Data set [1] concerns Staphylococcus aureus. The data set can be described thus: Antibacterial activity against methicillin-resistant Staphylococcus aureus ATCC BAA-44 after overnight incubation by broth microdilution assay in presence of 8 ug/ml cefazolin. It is filed as functional. In outline:
(§1)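 Resensitization screen: compound from a 5 mg/mL DMSO stock, 2-fold serially diluted in MHB from 32 μg/mL final. Antibiotic was held at its CLSI-susceptible level: amoxicillin/clavulanic acid 4/2 μg/mL, cefazolin 8 μg/mL, meropenem 4 μg/mL. Final MRSA inoculum OD600 0.001, overnight at 37 °C with shaking. MRC was the concentration giving no visible overnight growth.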
On the technique in general: In broth dilution the organism is exposed to a series of concentrations in liquid medium.

The subject of data set [2] is Staphylococcus aureus. The data set can be described thus: Antibacterial activity against methicillin-resistant Staphylococcus aureus ATCC 33592 after overnight incubation by broth microdilution assay in presence of 4 ug/ml meropenem. It is filed as functional. In outline: as §1
Data set [3] concerns Staphylococcus aureus. The data set can be described thus: Antibacterial activity against methicillin-resistant Staphylococcus aureus ATCC BAA-44 after overnight incubation by broth microdilution assay in presence of 4 ug/ml amoxicillin and 2 ug/ml clavulanic acid. The data set is classed as functional. Put shortly:
as §1

A short description of data set [4]: Cytotoxicity against human HeLa cells after 24 hrs by CellTiter-Glo assay. It is filed as cell-based. Put shortly:
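HeLa cells seeded at 20 000 cells/well in DMEM with 10% FCS and 1% penicillin/streptomycin, grown 16 h at 37 °C, 5% CO2. Medium renewed, then compound added in DMSO to final 0.5–32 μg/mL, triplicate series. After 24 h at 37 °C, plates equilibrated to room temperature and viability read by CellTiter-Glo luminescence.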
(In ATP-based viability assays light output follows the ATP content of the culture.)

This is an account of results in ChEMBL document CHEMBL3259770, “Structure-activity relationship studies of the tricyclic indoline resistance-modifying agent” (J Med Chem, 2014).

≈ marks a conversion by molar mass, not a printed value.

Usually GI50 stands for the concentration giving 50% growth inhibition. Lower therefore signals greater sensitivity of the cells.

For the compound `C=C1CCC[C@@H]2N(C)c3ccc(Br)cc3[C@]12CCNS(=O)(=O)c1ccc(Cl)cc1`, the MRC in the data set with Staphylococcus aureus [1], with Staphylococcus aureus [2] and in the data set on Staphylococcus aureus [3] was above 32 µg/mL each time.

Take `C=C1CCC[C@@H]2N(S(=O)(=O)c3ccc(Cl)cc3)c3ccc(Br)cc3[C@]12CCNS(=O)(=O)c1ccc(Cl)cc1`: the MRC with Staphylococcus aureus [1], in the data set with Staphylococcus aureus [2] and in the data set with Staphylococcus aureus [3] was above 32 µg/mL throughout.

Regarding `C=C1CCC[C@@H]2N(C(=O)c3ccc(Cl)cc3)c3ccc(Br)cc3[C@]12CCNS(=O)(=O)c1ccc(Cl)cc1`, the MRC with Staphylococcus aureus [1], in the data set with Staphylococcus aureus [2] and in the data set with Staphylococcus aureus [3] was above 32 µg/mL each time.

In the case of `C=C1CCC[C@@H]2Nc3ccc(Br)cc3[C@]12CCN(C)S(=O)(=O)c1ccc(Cl)cc1`, the MRC with Staphylococcus aureus [1], with Staphylococcus aureus [2] and in the data set on Staphylococcus aureus [3] was above 32 µg/mL throughout.

As to `C=C1CCC[C@@H]2Nc3ccc(Br)cc3[C@]12CCN(S(=O)(=O)c1ccc(Cl)cc1)S(=O)(=O)c1ccc(Cl)cc1`, the MRC with Staphylococcus aureus [1], in the data set on Staphylococcus aureus [2] and in the data set on Staphylococcus aureus [3] was above 32 µg/mL throughout.

Turning to `C=C1CCC[C@@H]2Nc3ccc(Br)cc3[C@]12CCN(C(=O)c1ccc(Cl)cc1)S(=O)(=O)c1ccc(Cl)cc1`, the MRC in the data set with Staphylococcus aureus [1], in the data set on Staphylococcus aureus [2] and in the data set on Staphylococcus aureus [3] was above 32 µg/mL in each case.

With `C=C1CCC[C@@H]2Nc3ccc(Br)cc3[C@]12CCNS(=O)(=O)c1ccc(Cl)cc1`, the MRC in the data set with Staphylococcus aureus [1], with Staphylococcus aureus [2] and with Staphylococcus aureus [3] was 4 µg/mL throughout. Besides, halving of growth in data set [4] (GI50 at 24 h) required 17.1 µg/mL (≈ 35.5 µM).

As to `C=C1CCC[C@@H]2Nc3ccc(C)cc3[C@]12CCNS(=O)(=O)c1ccc(Cl)cc1`, the MRC was 16 µg/mL with Staphylococcus aureus [1], 32 µg/mL with Staphylococcus aureus [2] and 16 µg/mL in the data set on Staphylococcus aureus [3].

On to `C=C1CCC[C@@H]2Nc3ccc(OC)cc3[C@]12CCNS(=O)(=O)c1ccc(Cl)cc1`, for which the MRC in the data set on Staphylococcus aureus [1], in the data set on Staphylococcus aureus [2] and with Staphylococcus aureus [3] was above 32 µg/mL in each case.

For the compound `C=C1CCC[C@@H]2Nc3ccc(F)cc3[C@]12CCNS(=O)(=O)c1ccc(Cl)cc1`, the MRC with Staphylococcus aureus [1], in the data set with Staphylococcus aureus [2] and with Staphylococcus aureus [3] was 16 µg/mL in each case.

Turning to `C=C1CCC[C@@H]2Nc3ccccc3[C@]12CCNS(=O)(=O)c1ccc(Cl)cc1`, the MRC in the data set with Staphylococcus aureus [1], in the data set with Staphylococcus aureus [2] and in the data set with Staphylococcus aureus [3] was 16 µg/mL each time.

As for `C=C1CCC[C@@H]2Nc3c(ccc4ccccc34)[C@]12CCNS(=O)(=O)c1ccc(Cl)cc1`, the MRC in the data set on Staphylococcus aureus [1], in the data set on Staphylococcus aureus [2] and with Staphylococcus aureus [3] was above 32 µg/mL in each case.

For `C=C1CCC[C@@H]2Nc3c(Br)cccc3[C@]12CCNS(=O)(=O)c1ccc(Cl)cc1`, the MRC with Staphylococcus aureus [1] was 32 µg/mL; in the data set with Staphylococcus aureus [2], 8 µg/mL; in the data set on Staphylococcus aureus [3], above 32 µg/mL.

On to `C=C1CCC[C@@H]2Nc3cc(Br)ccc3[C@]12CCNS(=O)(=O)c1ccc(Cl)cc1`, for which the MRC with Staphylococcus aureus [1], with Staphylococcus aureus [2] and with Staphylococcus aureus [3] was 16 µg/mL each time.

Regarding `C=C1CCC[C@@H]2Nc3cccc(Br)c3[C@]12CCNS(=O)(=O)c1ccc(Cl)cc1`, the figures for the MRC with Staphylococcus aureus [1], with Staphylococcus aureus [2] and with Staphylococcus aureus [3] were 16 µg/mL, 16 µg/mL and 32 µg/mL, respectively.

With `C=C1CCC[C@@H]2Nc3c(F)cc(Cl)cc3[C@]12CCNS(=O)(=O)c1ccc(Cl)cc1`, the MRC with Staphylococcus aureus [1] is 16 µg/mL; in the data set on Staphylococcus aureus [2], 32 µg/mL; in the data set with Staphylococcus aureus [3], 16 µg/mL.

On to `C=C1CCC[C@@H]2Nc3c(Cl)cc(Cl)cc3[C@]12CCNS(=O)(=O)c1ccc(Cl)cc1`, for which the MRC with Staphylococcus aureus [1], in the data set with Staphylococcus aureus [2] and in the data set with Staphylococcus aureus [3] was 4 µg/mL in each case. Moreover, the GI50 at 24 h in data set [4] was 13.6 µg/mL (≈ 28.8 µM).

Take `C=C1CCC[C@@H]2Nc3c(F)cc(Br)cc3[C@]12CCNS(=O)(=O)c1ccc(Cl)cc1`: the MRC in the data set on Staphylococcus aureus [1] amounted to 4 µg/mL; in the data set with Staphylococcus aureus [2] it was 4 µg/mL; in the data set with Staphylococcus aureus [3] it was 2 µg/mL. This compound also yielded a GI50 at 24 h in data set [4] of 18.1 µg/mL (≈ 36.2 µM).

Consider `C=C1CCC[C@@H]2Nc3ccc(Br)cc3[C@]12CCN`, for which the MRC with Staphylococcus aureus [1], in the data set with Staphylococcus aureus [2] and in the data set with Staphylococcus aureus [3] was 32 µg/mL in each case.

For the compound `C=C1CCC[C@@H]2Nc3ccc(Br)cc3[C@]12CCNC(=O)C(F)(F)F`, the MRC is above 32 µg/mL in the data set on Staphylococcus aureus [1], 32 µg/mL with Staphylococcus aureus [2] and above 32 µg/mL with Staphylococcus aureus [3].

Regarding `C=C1CCC[C@@H]2Nc3ccc(Br)cc3[C@]12CCNC(=O)CCCC`, the MRC in the data set on Staphylococcus aureus [1] was above 32 µg/mL; in the data set on Staphylococcus aureus [2], 32 µg/mL; in the data set on Staphylococcus aureus [3] it was above 32 µg/mL.

For the compound `C=C1CCC[C@@H]2Nc3ccc(Br)cc3[C@]12CCNC(=O)c1ccc(Cl)cc1`, the MRC in the data set on Staphylococcus aureus [1], with Staphylococcus aureus [2] and in the data set with Staphylococcus aureus [3] was above 32 µg/mL each time.

Consider `C=C1CCC[C@@H]2Nc3ccc(Br)cc3[C@]12CCNS(=O)(=O)c1ccccc1`, for which the MRC was 8 µg/mL in the data set with Staphylococcus aureus [1], 16 µg/mL in the data set with Staphylococcus aureus [2] and 8 µg/mL in the data set with Staphylococcus aureus [3].

With `C=C1CCC[C@@H]2Nc3ccc(Br)cc3[C@]12CCNS(=O)(=O)c1ccc(C)cc1`, the MRC with Staphylococcus aureus [1], with Staphylococcus aureus [2] and in the data set with Staphylococcus aureus [3] was above 32 µg/mL each time.

For `C=C1CCC[C@@H]2Nc3ccc(Br)cc3[C@]12CCNS(=O)(=O)c1ccc(F)cc1`, the MRC in the data set with Staphylococcus aureus [1], in the data set with Staphylococcus aureus [2] and in the data set with Staphylococcus aureus [3] was above 32 µg/mL throughout.

In the case of `C=C1CCC[C@@H]2Nc3ccc(Br)cc3[C@]12CCNS(=O)(=O)c1ccc(Cl)cc1Cl`, the MRC in the data set on Staphylococcus aureus [1] was above 32 µg/mL; in the data set with Staphylococcus aureus [2], 4 µg/mL; in the data set on Staphylococcus aureus [3] it was 8 µg/mL.

With `C=C1CCC[C@@H]2Nc3ccc(Br)cc3[C@]12CCNS(=O)(=O)c1ccc(C#N)cc1`, the MRC in the data set on Staphylococcus aureus [1] was 8 µg/mL; in the data set on Staphylococcus aureus [2], 16 µg/mL; with Staphylococcus aureus [3], 16 µg/mL.

For the compound `C=C1CCC[C@@H]2Nc3ccc(Br)cc3[C@]12CCNS(=O)(=O)c1ccc(NC(C)=O)cc1`, the figures for the MRC in the data set with Staphylococcus aureus [1], in the data set with Staphylococcus aureus [2] and in the data set on Staphylococcus aureus [3] were above 32 µg/mL, 32 µg/mL and above 32 µg/mL, respectively.

Take `C=C1CCC[C@@H]2Nc3ccc(Br)cc3[C@]12CCNS(=O)(=O)c1ccccn1`: the MRC in the data set with Staphylococcus aureus [1], in the data set on Staphylococcus aureus [2] and in the data set on Staphylococcus aureus [3] was 32 µg/mL throughout.

For `C=C1CCC[C@@H]2Nc3ccc(Br)cc3[C@]12CCNS(=O)(=O)c1ccc([N+](=O)[O-])cc1`, the MRC with Staphylococcus aureus [1], with Staphylococcus aureus [2] and with Staphylococcus aureus [3] was above 32 µg/mL each time.

For `C=C1CCC[C@@H]2Nc3ccc(Br)cc3[C@]12CCNS(=O)(=O)c1ccc(N)cc1`, the MRC in the data set on Staphylococcus aureus [1], in the data set with Staphylococcus aureus [2] and in the data set with Staphylococcus aureus [3] was 16 µg/mL each time.
